In the EternaBench riboswitch data:

System: MS2 coat protein
Experiment: apparent Kd, MS2 coat protein; higher = weaker binding; RNA-MaP array; FMN 200 µM where present
Summary of the method: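 Stalled E. coli RNA polymerase produced the designs on Illumina sequencing-chip clusters. SNAP-549-labelled MS2 coat protein was added from 0.7 or 1.5 nM, doubling to 3 µM, without and then with constant ligand, in 100 mM Tris-HCl pH 7.5, 80 mM KCl, 4 mM MgCl2, BSA, DTT, yeast tRNA and Tween-20. The apparent Kd is the median of filtered per-cluster fits of green signal normalised to red-channel RNA signal and control-cluster median Fmax.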

[1] = designed as: OFF switch for flavin mononucleotide, no ligand
[2] = ligand present: flavin mononucleotide, designed as: OFF switch for flavin mononucleotide
[3] = designed as: ON switch for flavin mononucleotide, no ligand
[4] = ligand present: flavin mononucleotide, designed as: ON switch for flavin mononucleotide

Sequence	apparent Kd [1] [µM]	apparent Kd [2] [µM]	apparent Kd [3] [µM]	apparent Kd [4] [µM]
GACGGGAAUGAGAAGGGUCACAUGAGGAUCACCCAUGUGCUCUUCGCCGUGACAGGAUAUCAUUGCCGCCAGGUUAGAUUUUUG	0.00787	0.0223		
GCCAUCGCAUGAGGAUAUGGUCUGCUUUGCAGACCAGAAGGCAUGUCAUAAGACAUGAGGAUCACCCAUGUAGUUAAGAUGGCA			0.8	0.0439
GUAGAGUAAGGAUAUGGUGAAUAGGAUAGAAUGGUUAGAAACUAGAAGGUACAUGAGGAUCACCCAUGUAAUGU	0.0217	0.0207		
AAUCCACAUGAGGAUCACCCAUGUCAGGAUAUCGUGUCGCGGGUUUCGGUCCGUGAUGCGAGAAGGGACGGCUG	0.0319	0.0531		
CGAGUGUAAGGAUAUUCGGCACUAGGGACCACCCUAGUGUAGAAGAAGGUACAUGAGGAUCACCCAUGUGGUUA	0.369	0.428		
AAAACGGCGCGUCCCGCACCAACUACAGAAGGCCAACAUGAGGAUCACCCAUGUACAAACUAGAUGGAGGAUAUGUAGGUUCUA			0.00676	0.00463
CACGGAUAGUAGAAGGGUGACAUGAGGAUCACCCAUGUACUUAUUUAUUUAUUACUAUUUGAUACACAGGAUAUACUAUCCGUG			0.957	0.279
AGGGAGUGAGGAUAUGCUGCUCGUCACUUGCGUGAUGAGUAGCAGAAGGUACAUGAGGAUCACCCAUGUAAAGA	0.0345	0.0222		
CUAUGGGCAGGAUAUGCAUAUCGGGAGUGGUCGCAAGCGUUACAUGAGGAUCACCCAUGUAGAAGGGCCGCGUC	0.0189	0.0204		
AUUUAAAUGUCAGGAUAUGGUAGUUUAUACUUAUUAGAAGGGAUAAUUAUACUCAAGUACAUGAGGAUCACCCAUGUUAAAUCA			0.0219	0.0215
AUACUUAAUGAAGGAUAUCUCAGCAUAAACCUGAGAGAAGGUCAUUGUUACAUGAGGAUCACCCAUGUUGUAGUUAAUGGGUAA	0.421	0.413		
ACACAUGAGGAUCACCCAUGUAGCUGGCGUCUGCACCAGCCACAGGAUAUACGGCAACACAAGCCGUAGAAGGGUGAUAAACAC			0.0675	0.0216
UAGAAGUCAGGAUAUGCAUGGCGGGACUUGCGUCGUGGCGUGCAGAAGGGACAUGAGGAUCACCCAUGUAAAGA	0.0561	0.0534		
AAGAGGAAAGCAGGAUAUCUAUAGGCUCCUUAACAUGAGGAUCACCCAUGUAGAGAAGGGCUAAGACCGACUCUUCGGAGUUGG	0.00869	0.0253		
AGCAUGUGAGGAUAUGCAGACUCCGGUAAAUCUGGAGUCCGGUAGAAGGCACAUGAGGAUCACCCAUGUGAGAU	0.0434	0.119		
AAACAGUACGAGAAGGGCUACAUGAGGAUCACCCAUGUAGACGGUCGUGUGGCAGGAUAUCGAACGCACCCGAAACGGUGUGUU	0.00507	0.00703		
UUCAUGUGAGGAUAUCAGUAGUAAAAAAAUAAAAUUACUACUGAGAAGGCACAUGAGGAUCACCCAUGUGUCUC	0.0221	0.0267		
AUACUCAAUGAAGGAUAUCUCAGCAUAAACCUGAGAGAAGGUCAUUGUUACAUGAGGAUCACCCAUGUUGUAGUUAAUGGGUAA	0.504	0.573		
ACAUGGAAGCAGGAUAUGCUUGUUUAAUUGUUUGCAGAAGGGCUAACAUGAGGAUCACCCAUGUAAGAGGUCUA	0.017	0.0296		
UGAUCUUGUGUCAGGAUAUGCUGGUCUCCUCUCCAGCAGAAGGGACAUGAGGAUCACCCAUGUUCUCUCUUUUU	0.011	0.0286		
GCUAUCGAUGUAGGAUAUGCUAGGGAAACCCUGGCAGAAGGACAUGAGGAUCACCCAUGUCAAUGGAUGGAGAGAAGAGAUGGC	0.0256	0.0743		
